Activity calls are given as the source filed them. The calls are words filed in the database; no cut-off is given here.
Key:
[1] = tested on: SW480 (Homo sapiens); assay: Cytotoxicity against human SW480 cells pre-incubated with CuCl2 for 60 mins followed by compound addition for 72 hrs by MTT assay
[2] = tested on: HL-60; assay: Induction of intracellular ROS generation in human HL60 cells at 1 and 5 uM in presence of CuCl2 incubated for 30 mins by DCF-DA staining based fluorescence assay; format: functional, cell-based
In short: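 HL-60 cells (5 × 10^5 per sample, phenol-free Hanks balanced salt solution) were loaded with DCF-DA for 30 min. CuCl2 was added 15 min before the thiosemicarbazone, at a ligand:Cu ratio of 1:1 or 1:2. Drug exposure lasted a further 30 min, and mean fluorescence was read by flow cytometry. H2O2 (200 μM) served as control. Data are mean ± SD of three experiments.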

[3] = tested on: SW480; assay: Induction of morphological changes in human SW480 cells assessed as induction of massive cell flattening at 2.5 uM incubated for 48 hrs by phase contrast microscopy; format: functional, cell-based
[4] = tested on: SW480; assay: Induction of morphological changes in human SW480 cells assessed as induction of vesicular blebbing in cytosol at 2.5 uM incubated for 48 hrs by phase contrast microscopy; format: functional, cell-based
[5] = tested on: SW480; assay: Induction of morphological changes in human SW480 cells assessed as induction of vacuoles at 2.5 uM incubated for 24 hrs by phase contrast microscopy; format: functional, cell-based
In short: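 SW480 cells (MEM + 10% FCS) were treated for 24 h and then photographed at 400× magnification with an sCMOS camera on a fluorescence microscope to visualise cytoplasmic vacuoles.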

[6] = physchem; details: n-octanol/water, pH 7.4

Row | Compound | Activity [1] | Activity [2] | Activity [3] | also measured
1 | NC(=S)N/N=C/c1ncccc1N | inactive | Active | Active | 
2 | CN(C)C(=S)N/N=C/c1ncccc1N(C)C |  | Active |  | Activity [4]: Active; Activity [5]: Active
3 | CN(C)C(=S)NN=C(c1ccccn1)c1ccccn1 | Active |  |  | 
4 | CNC(=S)N/N=C/c1ncccc1N |  |  | Active | 
5 | CN(C)c1cccnc1/C=N/NC(N)=S | Active |  |  | 
6 | CNC(=S)N/N=C/c1ncccc1N(C)C | Active | Active | inactive | Activity [4]: Active
7 | CN(C)C(=S)N/N=C/c1ncccc1N |  | Active |  | logD [6]: 1.3
8 | CNc1cccnc1/C=N/N=C(/N)S |  |  | Active | 
9 | CNc1cccnc1/C=N/NC(=S)N(C)C | Active |  | inactive | 

Source: ChEMBL document CHEMBL4425126 (J Med Chem, 2016)
